Molecules are shown by their SMILES.

The IC50 is the point on the concentration scale where inhibition reaches its midpoint. The low end stands for higher potency, the high end for lower potency.

The first experiment deals with MCF7. Put plainly: The compound was tested for antiproliferative activity against MCF-7 human breast cancer cells. Type of experiment: functional, cell-based. Put shortly:
(§1)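 MCF-7 human breast cancer cells, MTT assay. Growth inhibition expressed as % of control absorbance after 6 days incubation. IC50 read graphically as the concentration giving a 50% decrease in cell growth. Mean of three experiments; deviations within ±5%.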
`COc1cc(O)c(C(=O)/C=C/c2ccccc2)c(O)c1` returned an IC50 greater than 60 µM. The same measure, in the same setting: in the case of `O=c1cc(-c2ccccc2)oc2c(O)c(O)ccc12` [7,8-DIHYDROXYFLAVONE] it was 27.5 µM; in that of `COc1ccc(C(=O)/C=C/c2ccccc2)c(O)c1`, 26.8 µM. For the compound `COc1cccc2c1C(=O)CC(c1ccccc1)O2` (stereo not drawn), inhibition was half-maximal at 35.7 µM (IC50). Same read-out and setting: in the case of `O=C(/C=C/c1ccccc1)c1ccc(O)cc1O` [2',4'-DIHYDROXYCHALCONE] it was 16.3 µM; in that of `O=C(/C=C/c1ccccc1)c1ccccc1O` [2'-HYDROXYCHALCONE], 28.4 µM; in that of `O=C(/C=C/c1ccccc1)c1ccc(O)c(O)c1O`, 22.2 µM. Consider `COc1ccc2c(c1)OC(c1ccccc1)CC2=O` (stereo not drawn), for which half-maximal inhibition (IC50) required 35.7 µM. As for `COc1cc(OC)c2c(c1)OC(c1ccccc1)CC2=O` (stereo not drawn) [DIMETHYLPINOCEMBRIN], the IC50 was 36 µM.

Consider `COc1ccc(O)c(C(=O)/C=C/c2ccccc2)c1`, for which the IC50 is 29.2 µM. For `COc1cccc(O)c1C(=O)/C=C/c1ccccc1`, the IC50 stood at 18.3 µM. `COc1cc(O)c(C(=O)/C=C/c2ccccc2)c(OC)c1` [FLAVOKAWAIN B] yielded an IC50 of 20 µM.

In a further experiment the test system is MCF7. Put plainly: The compound was tested for antiproliferative activity against MCF-7 human breast cancer cells; In active. Type of experiment: functional, cell-based. Put shortly:
as §1
On to `O=C1CC(c2ccccc2)Oc2c1ccc(O)c2O` (stereo not drawn), for which the IC50 entry is “Not Active”.

Source of the values: ChEMBL document CHEMBL1133865, “Flavonoids: structural requirements for antiproliferative activity on breast cancer cells” (Bioorg Med Chem Lett, 2001).
